Measured values from ChEMBL document CHEMBL4043282, “Discovery of the First Potent, Selective, and Orally Bioavailable Signal Peptide Peptidase-Like 2a (SPPL2a) Inhibitor Displaying Pronounced Immunomodulatory Effects In Vivo” (J Med Chem, 2018).
Active and inactive are the calls of the source. The rule behind the calls is not given here.

Assays:
[1] = target: T1, Signal peptide peptidase-like 2A (Homo sapiens, UniProt Q8TCT8); assay: Inhibition of human SPPL2a expressed in human U2OS cells using EGFP-labeled TNFalpha (1 to 76 residues) NTF as substrate after 24 hrs by Hoechst staining based high content imaging analysis; assay type: cell-based
T1 sequence (Q8TCT8 whole entry): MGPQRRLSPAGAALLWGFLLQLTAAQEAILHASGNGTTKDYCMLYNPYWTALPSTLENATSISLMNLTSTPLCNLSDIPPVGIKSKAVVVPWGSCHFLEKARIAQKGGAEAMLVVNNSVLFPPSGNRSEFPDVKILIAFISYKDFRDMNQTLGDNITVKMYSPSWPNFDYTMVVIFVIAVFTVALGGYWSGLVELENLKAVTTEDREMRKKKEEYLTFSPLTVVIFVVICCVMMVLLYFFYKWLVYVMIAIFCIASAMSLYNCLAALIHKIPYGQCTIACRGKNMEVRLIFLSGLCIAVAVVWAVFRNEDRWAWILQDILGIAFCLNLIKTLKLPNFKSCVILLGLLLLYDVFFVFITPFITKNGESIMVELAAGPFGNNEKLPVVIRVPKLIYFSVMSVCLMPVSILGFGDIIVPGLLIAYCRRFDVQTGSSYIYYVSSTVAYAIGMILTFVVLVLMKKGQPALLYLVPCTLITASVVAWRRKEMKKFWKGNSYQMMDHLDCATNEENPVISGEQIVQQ
Summary of the method: (§1)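 Stable U-2 OS lines expressing human SPPL2a, SPPL2b or SPP constitutively (mouse SPPL2a line analogous, mouse TNFα(aa1-77)-NTF-EGFP-NLS) with doxycycline-inducible EGFP substrate. 3000 cells/well, 3−4 h, then 11-point inhibitor 100 μM to 1 nM, 0.9% DMSO, 5 μg/mL doxycycline, 24 h 37 °C. PFA fixed, Hoechst nuclei; nuclear minus cytoplasmic EGFP intensity; inhibition vs 0.5 μM reference and DMSO; IC50 by nonlinear regression.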

Plasma = assay: Cmin in mouse plasma at 3 mg/kg, po bid administered at 8 and 16 hrs dosing interval between first and second dose respectively for 11 days measured predose on day 12 by LC/MS/MS analysis; assay type: ADME, organism-based; details: in vivo, read-out: Cmin
Summary of the method: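 Mice gavaged bid in 0.5% MC:0.5% Tween or PEG:D5W 3:1; trough sample taken before the morning dose; 50 μL retro-orbital blood into LiHep tubes, kept on ice, plasma separated at 2823g for 5 min, stored at −20 °C until analysis.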

Rattus norvegicus = assay: Dose normalized Cmax in Wistar rat at 10 mg/kg, po bid measured up to 1 hr by LC/MS/MS analysis; assay type: ADME, organism-based, Wister; details: in vivo
Mus musculus = assay: Immunomodulatory activity in mouse assessed as reduction in plasmacytoid dendritic cells in splenocyte at 3 to 30 mg/kg administered via oral gavage bid at 8 and 16 hrs dosing interval between first and second dose respectively for 11 days measured 16 hrs post last dose on day 12 by B220 staining based flow cytometry; assay type: functional, organism-based
Summary of the method: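 Mice gavaged with compound in 0.5% MC:0.5% Tween or PEG:D5W 3:1. Spleens dissociated in GentleMACS, filtered at 40 μm, ACK red-cell lysis, counted; 1 × 10^6 splenocytes stained 30 min on ice in HBSS/2% FBS/5 mM EDTA with antimouse panels for B-cell subsets (B220, CD21, CD23, IgM, IgD) or dendritic cells (PDCA1, CD11c, MHCII, lineage markers); analyzed on Fortessa flow cytometer.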

[2] = target: T2, Signal peptide peptidase-like 2B (Homo sapiens, UniProt Q8TCT7); assay: Inhibition of human SPPL2b expressed in human U2OS cells using EGFP-labeled TNFalpha (1 to 76 residues) NTF as substrate after 24 hrs by Hoechst staining based high content imaging assay; assay type: cell-based; summary of the method: as §1
T2 sequence (Q8TCT7 whole entry): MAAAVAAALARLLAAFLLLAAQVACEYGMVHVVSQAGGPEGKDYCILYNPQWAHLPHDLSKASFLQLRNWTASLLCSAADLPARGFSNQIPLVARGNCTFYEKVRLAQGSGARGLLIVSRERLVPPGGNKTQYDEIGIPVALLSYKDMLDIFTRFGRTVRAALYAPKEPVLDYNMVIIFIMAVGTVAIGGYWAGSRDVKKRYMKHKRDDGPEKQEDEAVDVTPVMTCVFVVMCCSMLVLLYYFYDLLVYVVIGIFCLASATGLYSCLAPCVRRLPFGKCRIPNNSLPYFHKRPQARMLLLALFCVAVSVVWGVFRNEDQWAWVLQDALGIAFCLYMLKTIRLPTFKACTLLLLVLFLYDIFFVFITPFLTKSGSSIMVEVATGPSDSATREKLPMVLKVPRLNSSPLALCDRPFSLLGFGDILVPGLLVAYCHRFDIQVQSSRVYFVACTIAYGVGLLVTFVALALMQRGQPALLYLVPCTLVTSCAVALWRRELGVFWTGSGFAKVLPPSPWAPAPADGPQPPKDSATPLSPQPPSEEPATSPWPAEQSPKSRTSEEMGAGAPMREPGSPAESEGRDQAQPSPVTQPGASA

[3] = Drug uptake in mouse spleen at 10 mg/kg, po administered as single dose after 4 hrs by LC/MS/MS analysis; assay type: ADME, organism-based; details: read-out: Drug uptake
[4] = Drug uptake in mouse spleen at 100 mg/kg, po administered as single dose after 4 hrs by LC/MS/MS analysis; assay type: ADME, organism-based; details: read-out: Drug uptake
[5] = target: T3, Signal peptide peptidase-like 2A (Mus musculus, UniProt Q9JJF9); assay: Inhibition of SPPL2a in mouse whole blood assessed as increase in CD74/p8 accumulation after 5.5 hrs by Western bot method
T3 sequence (Q9JJF9 whole entry): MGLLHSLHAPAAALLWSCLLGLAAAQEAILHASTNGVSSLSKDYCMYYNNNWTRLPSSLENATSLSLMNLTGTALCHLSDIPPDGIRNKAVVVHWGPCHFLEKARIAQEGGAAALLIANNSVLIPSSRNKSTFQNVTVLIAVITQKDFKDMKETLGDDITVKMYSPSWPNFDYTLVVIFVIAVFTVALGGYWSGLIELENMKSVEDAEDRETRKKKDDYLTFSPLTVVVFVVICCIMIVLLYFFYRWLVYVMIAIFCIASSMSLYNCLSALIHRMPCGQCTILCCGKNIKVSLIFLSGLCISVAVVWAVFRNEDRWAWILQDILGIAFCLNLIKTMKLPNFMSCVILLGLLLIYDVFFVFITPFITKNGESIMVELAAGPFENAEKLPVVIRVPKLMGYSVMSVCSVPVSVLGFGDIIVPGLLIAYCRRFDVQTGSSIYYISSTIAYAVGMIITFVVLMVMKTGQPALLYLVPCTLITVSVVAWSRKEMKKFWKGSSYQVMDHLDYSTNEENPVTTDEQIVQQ
Summary of the method: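 Mouse whole blood (200 μL) with compound from 20× stock, 0.5% DMSO final, 5.5 h at 37 °C, 5% CO2 with rotation. RBC lysis, washes, lysis in Tris pH 6.8/Triton/deoxycholate buffer; Western blot with rat anti-mouse CD74 (In-1); p8 band intensity normalized to CD74 full-length/β-actin for dose response.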

[6] = Stability in rat liver microsomes at […] preincubated for 3 mins followed by NADPH addition measured after 1 hr in presence of GSH and [13C2-15N-glycine]-GSH by HPLC/MS method; assay type: ADME, microsome; details: read-out: Stability

IC50 [1] [µM] | concentration (Plasma) [nM] | Cmax/dose (Rattus norvegicus) [nM] | IC50 [2] [µM] | concentration at 4 h [3] [nM] | concentration at 4 h [4] [nM] | IC50 [5] [µM] | remaining at 1 h [6] [%] | Compound | Activity (Mus musculus)
0.16 | 16 | 805 | 0.43 | – | – | – | – | Cc1ncc(F)cc1NC(=O)C[C@H](C(=O)N[C@@H]1C(=O)N2CC3(CC3)CN2C(=O)c2ccccc21)C1CC1 | inactive
– | – | – | – | 127 | 1440 | 0.55 | 93.2 | Cc1ccccc1NC(=O)C[C@@H](C)C(=O)N[C@@H]1C(=O)N2CCCN2Cc2ccccc21 | –
